Experimental data taken from ChEMBL document CHEMBL4689842, “EUbOPEN Chemogenomics Library wave 1” (2021).

Test system: U2OS
Assay: Multiplex assay against U2OS
Assay type: toxicity, cell-based
Details: human
Procedure, shortened: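 Cells stained live at seeding with Hoechst33342, BioTracker Green Microtubule Cytoskeleton Dye, MitoTracker Red and Annexin V Alexa Fluor 680 were imaged on a CQ1 microscope at 37°C and 5% CO2 after compound addition. Their classification by CellPathfinder machine-learning gating ran from Hoechst high-intensity objects versus normal cells, to healthy, pyknosed or fragmented nuclei among normal cells, to mitotic or apoptotic among pyknosed cells. Tubulin, mitochondrial-mass and membrane-permeability phenotypes are per cents of healthy-nucleus cells.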

[1] = 12 h, 1 µM, compound concentration 1 uM, replicate 1
[2] = 12 h, 1 µM, compound concentration 1 uM, replicate 2
[3] = 12 h, 10 µM, compound concentration 10 uM, replicate 1
[4] = 12 h, 10 µM, compound concentration 10 uM, replicate 2
[5] = 24 h, 1 µM, compound concentration 1 uM, replicate 1
[6] = 24 h, 1 µM, compound concentration 1 uM, replicate 2
[7] = 24 h, 10 µM, compound concentration 10 uM, replicate 1
[8] = 24 h, 10 µM, compound concentration 10 uM, replicate 2
[9] = 48 h, 1 µM, compound concentration 1 uM, replicate 1
[10] = 48 h, 1 µM, compound concentration 1 uM, replicate 2
[11] = 48 h, 10 µM, compound concentration 10 uM, replicate 1
[12] = 48 h, 10 µM, compound concentration 10 uM, replicate 2

Structure (SMILES): Cc1cn(-c2cc(NC(=O)c3ccc(C)c(Nc4nccc(-c5cccnc5)n4)c3)cc(C(F)(F)F)c2)cn1 [NILOTINIB]
- Population Apoptotic (%) [1]: 46%
- Population Fragmented Nuclei (%) [1]: 14%
- Population Healthy Nuclei (%) [1]: 69%
- Population Hoechst High Intensity Objects (%) [1]: 8%
- Population Membrane Permeable-Phenotype (%) [1]: 10%
- Population Mitochondria Different-Phenotype (%) [1]: 77%
- Population Mitotic Cells (%) [1]: 53%
- Population Normal (%) [1]: 91%
- Population Pyknosed Nuclei (%) [1]: 16%
- Population Tubulin-Different-Phenotype (%) [1]: 94%
- Total Cell Count [1]: 134
- Population Apoptotic (%) [2]: 25%
- Population Fragmented Nuclei (%) [2]: 1%
- Population Healthy Nuclei (%) [2]: 86%
- Population Membrane Permeable-Phenotype (%) [2]: 1%
- Population Mitochondria Different-Phenotype (%) [2]: 18%
- Population Mitotic Cells (%) [2]: 75%
- Population Pyknosed Nuclei (%) [2]: 11%
- Population Tubulin-Different-Phenotype (%) [2]: 10%
- Total Cell Count [2]: 66
- Population Apoptotic (%) [3]: 86%
- Population Fragmented Nuclei (%) [3]: 45%
- Population Healthy Nuclei (%) [3]: 20%
- Population Hoechst High Intensity Objects (%) [3]: 49%
- Population Membrane Permeable-Phenotype (%) [3]: 30%
- Population Mitochondria Different-Phenotype (%) [3]: 89%
- Population Mitotic Cells (%) [3]: 13%
- Population Normal (%) [3]: 50%
- Population Pyknosed Nuclei (%) [3]: 33%
- Population Tubulin-Different-Phenotype (%) [3]: 93%
- Total Cell Count [3]: 185
- Population Apoptotic (%) [4]: 33%
- Population Fragmented Nuclei (%) [4]: 18%
- Population Healthy Nuclei (%) [4]: 72%
- Population Hoechst High Intensity Objects (%) [4]: 7%
- Population Membrane Permeable-Phenotype (%) [4]: 4%
- Population Mitochondria Different-Phenotype (%) [4]: 61%
- Population Mitotic Cells (%) [4]: 66%
- Population Normal (%) [4]: 92%
- Population Pyknosed Nuclei (%) [4]: 9%
- Population Tubulin-Different-Phenotype (%) [4]: 63%
- Total Cell Count [4]: 73
- Population Apoptotic (%) [5]: 55%
- Population Fragmented Nuclei (%) [5]: 12%
- Population Healthy Nuclei (%) [5]: 66%
- Population Hoechst High Intensity Objects (%) [5]: 6%
- Population Membrane Permeable-Phenotype (%) [5]: 14%
- Population Mitochondria Different-Phenotype (%) [5]: 73%
- Population Mitotic Cells (%) [5]: 44%
- Population Normal (%) [5]: 93%
- Population Pyknosed Nuclei (%) [5]: 20%
- Population Tubulin-Different-Phenotype (%) [5]: 92%
- Total Cell Count [5]: 135
- Population Apoptotic (%) [6]: 40%
- Population Fragmented Nuclei (%) [6]: 14%
- Population Healthy Nuclei (%) [6]: 79%
- Population Hoechst High Intensity Objects (%) [6]: 5%
- Population Membrane Permeable-Phenotype (%) [6]: 2%
- Population Mitochondria Different-Phenotype (%) [6]: 20%
- Population Mitotic Cells (%) [6]: 60%
- Population Normal (%) [6]: 94%
- Population Pyknosed Nuclei (%) [6]: 5%
- Population Tubulin-Different-Phenotype (%) [6]: 12%
- Total Cell Count [6]: 67
- Population Apoptotic (%) [7]: 85%
- Population Fragmented Nuclei (%) [7]: 60%
- Population Healthy Nuclei (%) [7]: 16%
- Population Hoechst High Intensity Objects (%) [7]: 60%
- Population Membrane Permeable-Phenotype (%) [7]: 29%
- Population Mitochondria Different-Phenotype (%) [7]: 71%
- Population Mitotic Cells (%) [7]: 14%
- Population Normal (%) [7]: 39%
- Population Pyknosed Nuclei (%) [7]: 23%
- Population Tubulin-Different-Phenotype (%) [7]: 78%
- Total Cell Count [7]: 184
- Population Apoptotic (%) [8]: 0%
- Population Fragmented Nuclei (%) [8]: 12%
- Population Healthy Nuclei (%) [8]: 83%
- Population Hoechst High Intensity Objects (%) [8]: 2%
- Population Membrane Permeable-Phenotype (%) [8]: 1%
- Population Mitochondria Different-Phenotype (%) [8]: 42%
- Population Mitotic Cells (%) [8]: 100%
- Population Normal (%) [8]: 97%
- Population Pyknosed Nuclei (%) [8]: 4%
- Population Tubulin-Different-Phenotype (%) [8]: 30%
- Total Cell Count [8]: 93
- Population Apoptotic (%) [9]: 65%
- Population Fragmented Nuclei (%) [9]: 14%
- Population Healthy Nuclei (%) [9]: 67%
- Population Hoechst High Intensity Objects (%) [9]: 3%
- Population Membrane Permeable-Phenotype (%) [9]: 16%
- Population Mitochondria Different-Phenotype (%) [9]: 54%
- Population Mitotic Cells (%) [9]: 34%
- Population Normal (%) [9]: 96%
- Population Pyknosed Nuclei (%) [9]: 17%
- Population Tubulin-Different-Phenotype (%) [9]: 80%
- Total Cell Count [9]: 127
- Population Apoptotic (%) [10]: 25%
- Population Fragmented Nuclei (%) [10]: 4%
- Population Healthy Nuclei (%) [10]: 92%
- Population Hoechst High Intensity Objects (%) [10]: 5%
- Population Membrane Permeable-Phenotype (%) [10]: 6%
- Population Mitochondria Different-Phenotype (%) [10]: 18%
- Population Mitotic Cells (%) [10]: 75%
- Population Normal (%) [10]: 94%
- Population Pyknosed Nuclei (%) [10]: 3%
- Population Tubulin-Different-Phenotype (%) [10]: 24%
- Total Cell Count [10]: 64
- Population Apoptotic (%) [11]: 85%
- Population Fragmented Nuclei (%) [11]: 69%
- Population Healthy Nuclei (%) [11]: 10%
- Population Hoechst High Intensity Objects (%) [11]: 61%
- Population Membrane Permeable-Phenotype (%) [11]: 24%
- Population Mitochondria Different-Phenotype (%) [11]: 33%
- Population Mitotic Cells (%) [11]: 15%
- Population Normal (%) [11]: 38%
- Population Pyknosed Nuclei (%) [11]: 19%
- Population Tubulin-Different-Phenotype (%) [11]: 40%
- Total Cell Count [11]: 245
- Population Apoptotic (%) [12]: 11%
- Population Fragmented Nuclei (%) [12]: 15%
- Population Healthy Nuclei (%) [12]: 75%
- Population Hoechst High Intensity Objects (%) [12]: 4%
- Population Membrane Permeable-Phenotype (%) [12]: 8%
- Population Mitochondria Different-Phenotype (%) [12]: 20%
- Population Mitotic Cells (%) [12]: 88%
- Population Normal (%) [12]: 95%
- Population Pyknosed Nuclei (%) [12]: 9%
- Population Tubulin-Different-Phenotype (%) [12]: 25%
- Total Cell Count [12]: 132

Structure (SMILES): COc1cccc2cc(-c3nc([C@H]4CC[C@H](C(=O)O)CC4)n4ncnc(N)c34)[nH]c12 [OSI-027]
- Population Apoptotic (%) [1]: 55%
- Population Fragmented Nuclei (%) [1]: 14%
- Population Healthy Nuclei (%) [1]: 81%
- Population Hoechst High Intensity Objects (%) [1]: 1%
- Population Membrane Permeable-Phenotype (%) [1]: 10%
- Population Mitochondria Different-Phenotype (%) [1]: 6%
- Population Mitotic Cells (%) [1]: 44%
- Population Normal (%) [1]: 98%
- Population Pyknosed Nuclei (%) [1]: 3%
- Population Tubulin-Different-Phenotype (%) [1]: 21%
- Total Cell Count [1]: 227
- Population Apoptotic (%) [2]: 33%
- Population Fragmented Nuclei (%) [2]: 18%
- Population Healthy Nuclei (%) [2]: 79%
- Population Hoechst High Intensity Objects (%) [2]: 7%
- Population Membrane Permeable-Phenotype (%) [2]: 8%
- Population Mitochondria Different-Phenotype (%) [2]: 3%
- Population Mitotic Cells (%) [2]: 66%
- Population Normal (%) [2]: 92%
- Population Pyknosed Nuclei (%) [2]: 1%
- Population Tubulin-Different-Phenotype (%) [2]: 31%
- Total Cell Count [2]: 117
- Population Apoptotic (%) [3]: 8%
- Population Fragmented Nuclei (%) [3]: 5%
- Population Healthy Nuclei (%) [3]: 76%
- Population Hoechst High Intensity Objects (%) [3]: 10%
- Population Membrane Permeable-Phenotype (%) [3]: 10%
- Population Mitochondria Different-Phenotype (%) [3]: 21%
- Population Mitotic Cells (%) [3]: 91%
- Population Normal (%) [3]: 89%
- Population Pyknosed Nuclei (%) [3]: 17%
- Population Tubulin-Different-Phenotype (%) [3]: 27%
- Total Cell Count [3]: 160
- Population Apoptotic (%) [4]: 14%
- Population Fragmented Nuclei (%) [4]: 14%
- Population Healthy Nuclei (%) [4]: 78%
- Population Hoechst High Intensity Objects (%) [4]: 17%
- Population Membrane Permeable-Phenotype (%) [4]: 7%
- Population Mitochondria Different-Phenotype (%) [4]: 26%
- Population Mitotic Cells (%) [4]: 85%
- Population Normal (%) [4]: 82%
- Population Pyknosed Nuclei (%) [4]: 7%
- Population Tubulin-Different-Phenotype (%) [4]: 39%
- Total Cell Count [4]: 101
- Population Apoptotic (%) [5]: 29%
- Population Fragmented Nuclei (%) [5]: 10%
- Population Healthy Nuclei (%) [5]: 81%
- Population Hoechst High Intensity Objects (%) [5]: 3%
- Population Membrane Permeable-Phenotype (%) [5]: 6%
- Population Mitochondria Different-Phenotype (%) [5]: 5%
- Population Mitotic Cells (%) [5]: 70%
- Population Normal (%) [5]: 96%
- Population Pyknosed Nuclei (%) [5]: 8%
- Total Cell Count [5]: 270
- Population Apoptotic (%) [6]: 42%
- Population Fragmented Nuclei (%) [6]: 13%
- Population Healthy Nuclei (%) [6]: 82%
- Population Hoechst High Intensity Objects (%) [6]: 5%
- Population Membrane Permeable-Phenotype (%) [6]: 10%
- Population Mitochondria Different-Phenotype (%) [6]: 7%
- Population Mitotic Cells (%) [6]: 57%
- Population Normal (%) [6]: 94%
- Population Pyknosed Nuclei (%) [6]: 3%
- Population Tubulin-Different-Phenotype (%) [6]: 29%
- Total Cell Count [6]: 144
- Population Apoptotic (%) [7]: 13%
- Population Fragmented Nuclei (%) [7]: 6%
- Population Healthy Nuclei (%) [7]: 81%
- Population Hoechst High Intensity Objects (%) [7]: 7%
- Population Membrane Permeable-Phenotype (%) [7]: 12%
- Population Mitochondria Different-Phenotype (%) [7]: 20%
- Population Mitotic Cells (%) [7]: 86%
- Population Normal (%) [7]: 92%
- Population Pyknosed Nuclei (%) [7]: 11%
- Population Tubulin-Different-Phenotype (%) [7]: 31%
- Total Cell Count [7]: 190
- Population Apoptotic (%) [8]: 0%
- Population Fragmented Nuclei (%) [8]: 14%
- Population Healthy Nuclei (%) [8]: 84%
- Population Hoechst High Intensity Objects (%) [8]: 11%
- Population Membrane Permeable-Phenotype (%) [8]: 11%
- Population Mitochondria Different-Phenotype (%) [8]: 31%
- Population Mitotic Cells (%) [8]: 100%
- Population Normal (%) [8]: 88%
- Population Pyknosed Nuclei (%) [8]: 1%
- Population Tubulin-Different-Phenotype (%) [8]: 34%
- Total Cell Count [8]: 120
